Test results from ChEMBL document CHEMBL1914406, “Inhibitory effect of novel 5-O-acyl juglones on mammalian DNA polymerase activity, cancer cell growth and inflammatory response” (Bioorg Med Chem, 2011).
Activity calls are given as the source filed them. The calls are words filed in the database; no cut-off is given here.

Experiments:
[1] = target: T1, DNA polymerase kappa (Homo sapiens) (UniProt Q9UBT6); experiment: Inhibition of C-terminal His6-tagged human DNA polymerase kappa (amino acids 1 to 560) using bovine deoxyribonuclease 1-treated DNA and dNTP as the DNA template-primer and nucleotide substrate at 10 uM after 60 mins
T1 sequence (whole entry): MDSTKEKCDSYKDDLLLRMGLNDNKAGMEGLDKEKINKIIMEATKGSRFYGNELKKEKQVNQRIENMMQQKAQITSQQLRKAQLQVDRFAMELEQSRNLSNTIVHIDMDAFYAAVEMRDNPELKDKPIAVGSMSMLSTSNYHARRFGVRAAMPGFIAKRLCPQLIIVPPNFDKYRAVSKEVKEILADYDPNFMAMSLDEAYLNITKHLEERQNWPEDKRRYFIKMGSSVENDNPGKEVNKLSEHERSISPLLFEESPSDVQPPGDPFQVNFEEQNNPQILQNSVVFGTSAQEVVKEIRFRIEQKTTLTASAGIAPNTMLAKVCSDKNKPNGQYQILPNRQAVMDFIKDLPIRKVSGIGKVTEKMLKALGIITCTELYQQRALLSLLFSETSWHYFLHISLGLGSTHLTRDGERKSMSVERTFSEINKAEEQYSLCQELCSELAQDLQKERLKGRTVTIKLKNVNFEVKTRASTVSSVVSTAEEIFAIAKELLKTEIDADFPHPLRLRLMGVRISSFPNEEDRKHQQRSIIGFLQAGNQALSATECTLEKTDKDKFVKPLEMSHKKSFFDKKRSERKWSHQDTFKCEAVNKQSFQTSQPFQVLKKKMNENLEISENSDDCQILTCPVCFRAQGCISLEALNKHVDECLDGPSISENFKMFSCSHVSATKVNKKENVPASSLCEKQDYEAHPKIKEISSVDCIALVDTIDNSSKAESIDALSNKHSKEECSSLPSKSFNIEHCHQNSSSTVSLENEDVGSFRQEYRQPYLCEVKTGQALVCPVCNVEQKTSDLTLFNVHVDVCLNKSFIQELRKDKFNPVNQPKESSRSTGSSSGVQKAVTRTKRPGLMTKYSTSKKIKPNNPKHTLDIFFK

Homo sapiens [2] = species: Homo sapiens; experiment: Inhibition of histidine-tagged human DNA polymerase gamma using bovine deoxyribonuclease 1-treated DNA and dNTP as the DNA template-primer and nucleotide substrate at 10 uM after 60 mins
RAW264.7 [3] = experiment: Cytotoxicity against mouse RAW264.7 cells at 5 uM; assay type: cell-based; conditions: raw264.7, 5 µM
[4] = target: T2, DNA polymerase lambda (Homo sapiens) (UniProt Q9UGP5); experiment: Inhibition of recombinant His-tagged human DNA polymerase lambda using bovine deoxyribonuclease 1-treated DNA and dNTP as the DNA template-primer and nucleotide substrate at 10 uM after 60 mins
T2 sequence (whole entry): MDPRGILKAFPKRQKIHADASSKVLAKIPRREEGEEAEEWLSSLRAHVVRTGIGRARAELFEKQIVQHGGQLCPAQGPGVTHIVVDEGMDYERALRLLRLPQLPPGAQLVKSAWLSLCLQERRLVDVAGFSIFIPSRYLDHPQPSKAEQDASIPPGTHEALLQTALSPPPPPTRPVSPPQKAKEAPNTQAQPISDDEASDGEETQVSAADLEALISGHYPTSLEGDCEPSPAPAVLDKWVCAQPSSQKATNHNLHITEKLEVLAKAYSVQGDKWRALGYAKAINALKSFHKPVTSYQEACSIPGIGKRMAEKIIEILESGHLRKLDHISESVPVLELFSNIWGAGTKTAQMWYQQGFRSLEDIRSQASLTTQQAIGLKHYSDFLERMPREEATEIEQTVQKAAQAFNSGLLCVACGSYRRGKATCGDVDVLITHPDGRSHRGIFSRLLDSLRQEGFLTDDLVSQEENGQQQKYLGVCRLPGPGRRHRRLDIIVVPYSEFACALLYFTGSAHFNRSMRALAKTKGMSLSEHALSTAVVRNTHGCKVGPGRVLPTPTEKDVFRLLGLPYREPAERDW

Bos taurus [5] = species: Bos taurus; experiment: Inhibition of calf DNA polymerase alpha using poly(dA)/oligo(dT)18 (A/T = 2/1) and dTTP as the DNA template-primer and nucleotide substrate at 10 uM after 60 mins
How it was run: (§1)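 Compound in DMSO, sonicated 30 s. Premixed 0 °C, 10 min with enzyme (0.05 units) in 50 mM Tris-HCl pH 7.5, 1 mM DTT, 50% glycerol, 0.1 mM EDTA, then added to standard reaction mixture. Template-primers: poly(dA)/oligo(dT)18 (2/1) for pols, oligo(dT)18 for TdT, poly(rA)/oligo(dT)18 for HIV-1 RT, with [3H]dTTP. 60 min at 37 °C (Taq 74 °C). Activity relative to no-inhibitor control; mean ± SE of three experiments.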

Mus musculus = experiment: Antiinflammatory activity in mouse assessed as inhibition of TPA-induced mouse ear edema at 500 ug/ear administered 30 mins before TPA challenge measured after 7 hrs relative to untreated control; assay type: functional, organism-based
How it was run: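 Compound (500 µg) applied to one mouse ear; 30 min later TPA (0.5 µg) applied to both ears. Edema scored after 7 h and expressed as percentage of edema. Mean ± SE, n = 6.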

[6] = target: T2, DNA polymerase lambda (Homo sapiens); experiment: Inhibition of recombinant His-tagged human DNA polymerase lambda using poly(dA)/oligo(dT)18 (A/T = 2/1) and dTTP as the DNA template-primer and nucleotide substrate at 10 uM after 60 mins; how it was run: as §1
Homo sapiens [7] = species: Homo sapiens; experiment: Inhibition of histidine-tagged human DNA polymerase gamma using poly(dA)/oligo(dT)18 (A/T = 2/1) and dTTP as the DNA template-primer and nucleotide substrate at 10 uM after 60 mins; how it was run: as §1
[8] = target: T1, DNA polymerase kappa (Homo sapiens); experiment: Inhibition of C-terminal His6-tagged human DNA polymerase kappa (amino acids 1 to 560) using poly(dA)/oligo(dT)18 (A/T = 2/1) and dTTP as the DNA template-primer and nucleotide substrate at 10 uM after 60 mins
HCT-116 = experiment: Cytotoxicity against human HCT116 cells at 100 uM by WST-1 assay; assay type: functional, cell-based
How it was run: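 HCT116 colon carcinoma cells (ATCC) grown in McCoy's 5A with 10% FBS, penicillin and streptomycin, 37 °C, 5% CO2. Plated at 1 × 10⁴ cells/well together with compound, which was diluted from a 10 mM DMSO stock into medium (final 0.5% DMSO). Incubated 24 h. Viability read by WST-1, expressed relative to untreated cells.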

Bos taurus [9] = species: Bos taurus; experiment: Inhibition of calf DNA polymerase alpha using bovine deoxyribonuclease 1-treated DNA and dNTP as the DNA template-primer and nucleotide substrate at 10 uM after 60 mins
RAW264.7 [10] = experiment: Antiinflammatory activity in mouse RAW264.7 cells assessed as inhibition of LPS-induced TNFalpha secretion at 5 uM treated 30 mins before LPS challenge measured after 24 hrs by ELISA; assay type: functional, cell-based
How it was run: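 RAW264.7 cells in MEM with 4.5 g/L glucose, 10% FCS, 5 mM L-glutamine, at 37 °C in 5% CO2. Seeded at 5 × 10⁴ cells/well and grown 24 h. Compound (final 1 and 5 µM) given 30 min before 100 ng/mL LPS. After 24 h, TNF-α in the medium measured by ELISA, relative to the no-compound value (100%). Mean ± SE, n = 4.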

Nucleic Acid = experiment: Binding affinity to DNA assessed as thermal transition of DNA relative to control; assay type: nucleic-acid assay
[11] = Cytotoxicity against mouse RAW264.7 cells; assay type: cell-based; conditions: read-out: LD50 (the source's name)

Structure (SMILES)	inhibition [1]	inhibition (Homo sapiens [2])	Activity (RAW264.7 [3])	inhibition [4]	inhibition (Bos taurus [5])	Activity (Mus musculus)	inhibition [6]	inhibition (Homo sapiens [7])	inhibition [8]	Activity (HCT-116)	inhibition (Bos taurus [9])	Activity (RAW264.7 [10])	Activity (Nucleic Acid)	CC50 [11] [µM]
O=C1C=CC(=O)c2c(O)cccc21 [JUGLONE]	Active	Active	Non-toxic	Active	Active	Active	Active	Active	Active	Active	Active	Active		
CCC(=O)Oc1cccc2c1C(=O)C=CC2=O	Active	Active	Non-toxic	Active	Active	Active	Active	Active	Active		Active		inactive	> 10
CC/C=C\C/C=C\C/C=C\CCCCCCCC(=O)Oc1cccc2c1C(=O)C=CC2=O	Active	Active	Non-toxic	Active	Active	Active	Active	Active	Active		Active		inactive	> 10
CCCCC/C=C\C/C=C\CCCCCCCC(=O)Oc1cccc2c1C(=O)C=CC2=O	Active	Active	Non-toxic	Active	Active	Active	Active	Active	Active		Active		inactive	> 10
CC(=O)Oc1cccc2c1C(=O)C=CC2=O	Active	Active	Non-toxic	Active	Active	Active	Active	Active	Active		Active		inactive	> 10
CC/C=C\C/C=C\C/C=C\C/C=C\C/C=C\C/C=C\CCC(=O)Oc1cccc2c1C(=O)C=CC2=O	Active	Active	Non-toxic	Active	Active	Active	Active	Active	Active		Active		inactive	> 10
CCCCCCCCCCCCCCCCCC(=O)Oc1cccc2c1C(=O)C=CC2=O	Active	Active	Non-toxic	Active	Active	Active	Active	Active	Active		Active		inactive	> 10
CC/C=C\C/C=C\C/C=C\C/C=C\C/C=C\CCCC(=O)Oc1cccc2c1C(=O)C=CC2=O	Active	Active	Non-toxic	Active	Active	Active	Active	Active	Active		Active		inactive	> 10
